Values joined by “and” are separate entries in the source; they are usually repeats but may differ in a detail not shown here. Equal values may be shown once.
Legend:
[1] = target: T1, Muscarinic acetylcholine receptor M2 (Rattus norvegicus, UniProt P10980); assay: Binding affinity at [3H]CD radiolabeled muscarinic M2 receptor in rat cortex.; format: tissue-based
T1 sequence (P10980 whole entry): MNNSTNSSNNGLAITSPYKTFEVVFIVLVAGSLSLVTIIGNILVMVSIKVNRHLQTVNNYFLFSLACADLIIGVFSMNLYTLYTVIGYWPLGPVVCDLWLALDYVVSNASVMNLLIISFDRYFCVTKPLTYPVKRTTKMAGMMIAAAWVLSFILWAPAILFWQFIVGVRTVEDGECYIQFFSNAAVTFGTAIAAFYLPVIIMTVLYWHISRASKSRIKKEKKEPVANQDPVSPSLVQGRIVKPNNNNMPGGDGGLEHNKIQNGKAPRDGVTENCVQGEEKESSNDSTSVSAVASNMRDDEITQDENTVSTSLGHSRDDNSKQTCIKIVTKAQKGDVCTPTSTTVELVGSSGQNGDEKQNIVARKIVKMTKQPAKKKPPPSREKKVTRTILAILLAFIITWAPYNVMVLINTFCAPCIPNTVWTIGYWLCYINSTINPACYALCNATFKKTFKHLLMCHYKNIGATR
Outline: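 Rat cortex (male Wistar, 200–250 g) homogenized in ice-cold 10 mM Na/K phosphate, pH 7.4, diluted 1:300; ~0.75 mg protein per 2.0 mL. [3H]CD 1 nM, 120 min at 25 °C. Filtration onto PEI-soaked GF/B filters, scintillation counting; Ki from one-site competitive fit.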

[2] = target: T1, Muscarinic acetylcholine receptor M2; assay: Binding affinity at [3H]QNB radiolabeled muscarinic M2 receptor in rat cortex.; format: tissue-based
Outline: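 Cortex from male Wistar rats homogenized in 10 mM NaKPB pH 7.4, diluted 1:3000 (~0.1 mg protein/2.0 mL).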

[3] = target: T2, Muscarinic acetylcholine receptor M1 (Rattus norvegicus, UniProt P08482); assay: Binding affinity at [3H]PZ radiolabeled muscarinic M1 receptor in rat cortex.; format: tissue-based
T2 sequence (P08482 whole entry): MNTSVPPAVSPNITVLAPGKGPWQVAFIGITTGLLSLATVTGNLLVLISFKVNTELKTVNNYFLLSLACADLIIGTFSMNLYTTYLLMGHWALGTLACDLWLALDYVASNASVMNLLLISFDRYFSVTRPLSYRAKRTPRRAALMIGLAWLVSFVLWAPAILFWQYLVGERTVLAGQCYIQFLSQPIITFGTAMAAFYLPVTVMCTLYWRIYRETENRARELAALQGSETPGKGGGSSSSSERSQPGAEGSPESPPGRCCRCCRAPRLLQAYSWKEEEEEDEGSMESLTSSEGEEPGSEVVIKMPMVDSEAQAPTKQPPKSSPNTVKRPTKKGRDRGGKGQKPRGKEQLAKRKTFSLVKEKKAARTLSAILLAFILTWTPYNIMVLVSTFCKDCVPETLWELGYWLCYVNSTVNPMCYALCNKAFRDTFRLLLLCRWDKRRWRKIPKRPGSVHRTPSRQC
Outline: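 Male Wistar rat cerebral cortex homogenate in ice-cold 10 mM NaKPB pH 7.4, diluted 1:400 (~0.55 mg protein/2.0 mL). [3H]PZ 0.1 nM, 60 min at 25 °C. Filtered on PEI-treated GF/B, scintillation read; apparent Ki by one-site nonlinear regression; one or two determinations.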

[4] = target: T1, Muscarinic acetylcholine receptor M2; assay: Binding affinity at [3H]QNB radiolabeled muscarinic M2 receptor in rat heart.
Outline: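 Rat heart (male Wistar) minced and Polytron-homogenized in 10 mM NaKPB pH 7.4, spun 4800g 15 min 4 °C, resuspended, gauze-filtered, diluted 1:750 (0.15–0.2 mg protein/2.0 mL). Filtration, scintillation; one-site Ki.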

[5] = target: T1, Muscarinic acetylcholine receptor M2; assay: Binding affinity at [3H]QNB and GppNHp radiolabeled muscarinic M2 receptor in rat heart.
Outline: (§1)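 Washed rat heart membranes (male Wistar; 4800g pellet, 1:750, 0.15–0.2 mg protein/2.0 mL) in 10 mM NaKPB pH 7.4 with Gpp(NH)p 10 μM final. Filter binding, scintillation counting; apparent Ki from one-site fit.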

[6] = target: T3, Muscarinic acetylcholine receptor M2 (Rattus norvegicus) (UniProt P10980); assay: Relative [3H]QNB and [3H]-CD binding to muscarinic M2 receptor
T3 sequence (whole entry): T1 sequence (P10980 whole entry)

[7] = target: Muscarinic receptor M1 and M2 (Rattus norvegicus) (UniProt P08482+P10980); assay: Ratio of [3H]QNB+GppNHp/[3H]-QNB; format: protein assay
[8] = target: T1, Muscarinic acetylcholine receptor M2; assay: Tested for binding affinity to [3H]QNB and GppNHp radiolabeled muscarinic M2 receptor in rat heart; outline: as §1
[9] = Ratio of [3H]QNB+GppNHp/[3H]-PZ was determined
[10] = Ratio of [3H]QNB+/[3H]-PZ was determined

SMILES | Ki [1] | Ki [2] | Ki [3] | Ki [4] | Ki [5] | Ratio [6] | Ratio [7] | Ki [8] | Ratio [9] | Ratio [10]
O=C1CCCN1CC#CCN1CCCC1 [OXOTREMORINE] | 0.5 nM | 0.06 µM | 0.12 µM | 5 nM | 0.16 µM |  |  |  |  | 
CN(C)CC#CCN1CCCC1=O | 6.3 nM | 2.9 µM | 6.8 µM | 70 nM | 1.6 µM | 460 |  |  |  | 
C[N+](C)(C)CC#CCN1CCCC1=O [OXOTREMORINE METHIODIDE] | 0.78 nM | 0.91 µM | 1.2 µM | 60 nM | 1.5 µM | 1200 |  |  |  | 
C[C@@H]1CCN(CC#CCN2CCCC2)C1=O | 23 nM | 0.43 µM | 0.25 µM | 90 nM | 0.43 µM | 19 |  |  |  | 
CC(=O)N(C)C(C)C#CCN1CCCC1 (centres undefined) | 4 nM | 0.08 µM | 0.04 µM | 70 nM |  | 19.5 | 2.5 and 5.1 and 1.8 | 180 nM |  | 
C[C@@H]1CC(=O)N(CC#CC[N+](C)(C)C)C1 | 980 nM | > 100 µM | > 109 µM | 21000 nM | 52 µM |  | 2.4 |  | 5.7 | 
C[C@H]1CCN(CC#CCN(C)C)C1=O | 630 nM | > 100 µM | 1080 µM | 21000 nM | 30 µM |  | 1.4 |  |  | 
C[C@H]1CC(=O)N(CC#CC[N+](C)(C)C)C1 | 450 nM | > 100 µM | 108 µM | 1900 nM |  |  | 0.23 | > 100000 nM |  | 
CC1CCN(CC#CCN(C)C)C1=O (centres undefined) | 260 nM | 22 µM | 212 µM | 1300 nM | 13 µM | 85 |  |  |  | 
C[C@@H]1CC(=O)N(CC#CCN(C)C)C1 | > 10000 nM | > 1000 µM | > 100 µM | > 100000 nM | > 100 µM |  | > 100 |  |  | 
C[C@H]1CC(=O)N(CC#CCN(C)C)C1 | > 10000 nM | 150 µM | 15 µM | > 100000 nM | > 100 µM |  | > 100 |  |  | 
C[C@@H]1CC(=O)N(CC#CCN2CCCC2)C1 | 2500 nM | 4.7 µM | 1.3 µM | 13000 nM | 27 µM | 1.9 | 2 |  | 21 | 
C[C@H]1CCN(CC#CCN2CCCC2)C1=O | 55 nM | 2.9 µM | 2.2 µM | 110 nM | 3.3 µM |  | 32 |  | 1.5 | 
CC1CCN(CC#CCN2CCCC2)C1=O (centres undefined) | 15 nM | 0.71 µM | 0.29 µM | 80 nM | 1.1 µM | 48 |  |  |  | 
O=C1CCCN1CC#CCN1CCCCC1 | 56 nM | 0.12 µM | 0.13 µM | 70 nM | 0.35 µM | 2.2 | 5 |  | 2.7 | 0.54
C[C@H]1CC(=O)N(CC#CCN2CCCC2)C1 | 1500 nM | 2.3 µM | 0.51 µM | 3800 nM | 6 µM | 1.6 |  |  |  | 
C[C@@H]1CCN(CC#CCN(C)C)C1=O | 71 nM | 8.9 µM | 6.8 µM | 240 nM | 9.3 µM | 125 |  |  |  | 

— ChEMBL document CHEMBL1127058, “The synthesis and biochemical pharmacology of enantiomerically pure methylated oxotremorine derivatives” (J Med Chem, 1993)
